Compound activity from PubChem BioAssay.
XBP1 UPR activ = activators of adaptive XBP1 UPR arm, primary screen, cell-based, CHO-XBP1 luciferase reporter, luminescence, uHTS | activation, % at 20 µM | IRE1-XBP1 UPR activation; percent of tunicamycin response, DMSO as zero | 330,000 compounds, 0.33% hits | AID 463104, 2010;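 active = versus positive control, 20 µM dose yields 30% or more activation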
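Signal: luciferase luminescence; Assay system: CHO-XBP1 luciferase reporter cells; Amount: one thousand reporter cells per well; Dosing: 20 µM single concentration, DMSO 1%; Benchmarks: high control tunicamycin 10 µg/mL final, low control DMSO vehicle only; Schedule: 6 h compound exposure at 37 °C, 5% CO2; Evaluation: percent activation relative to tunicamycin reference.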
MC4R antag cAMP = MC4R antagonists of cAMP signaling, primary screen, cell-based, TR-FRET, antagonist arm of biased-ligand search; MC4R-expressing cells, MTII-stimulated cAMP, LANCE TR-FRET; AID 540295, 2011; 360,000 compounds, 0.48% hits; inhibition, % at 6.5 µM; Melanocortin receptor 4 (Homo sapiens), P32245;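 active = inhibition above its plate's cutoff, the mean of tested wells on that plate plus 3 SD, cut at about 29% in these data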
Target sequence (P32245 whole entry, looked up): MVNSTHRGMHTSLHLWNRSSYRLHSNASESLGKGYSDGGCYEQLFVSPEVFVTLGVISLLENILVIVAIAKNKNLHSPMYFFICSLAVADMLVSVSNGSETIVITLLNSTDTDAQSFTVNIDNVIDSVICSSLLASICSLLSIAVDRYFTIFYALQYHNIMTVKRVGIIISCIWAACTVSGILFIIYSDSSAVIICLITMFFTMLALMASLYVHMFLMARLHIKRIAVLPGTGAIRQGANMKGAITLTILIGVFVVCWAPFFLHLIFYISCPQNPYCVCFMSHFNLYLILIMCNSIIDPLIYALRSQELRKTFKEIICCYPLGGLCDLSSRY
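Assay system: U2OS-MC4R stable cell line; Also added: Melanotan II; Technique: Eu-cAMP/anti-cAMP TR-FRET, emission 671 nm; Times: 30-min compound, 1-h challenge, 1-h detection, room temperature.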
Bfl-1 A1 inh = caspase 3/7 activation in MEF A1-2A-BIM cells, primary screen, A1 inhibitor project, cell-based, luminescence, HTS. Caspase-Glo 3/7 luminescence, 3 h; percent of clofoctol response, vehicle zero. 330,000 compounds, 0.066% hits. caspase activation, % (test concentration not listed);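 active = over half of replicate activation scores above 10%, or exactly half above 10 with the replicate mean above 10; inconclusive = replicate mean below 10 yet half the replicates above 10; inactive = over half of replicates below 10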
CHOP UPR activ = activators of apoptotic CHOP UPR arm, primary screen, cell-based, CHO-CHOP luciferase reporter, luminescence, uHTS; UPR activation; percent of tunicamycin response over DMSO baseline; activation, % at 10 µM; 330,000 compounds, 0.34% hits; AID 449763, 2010;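 active = at 10 µM dose, activation of 40% or more, normalized to positive control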
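System: CHO CHOP reporter cells. Amount: 500 cells per well. Buffer or medium: F12 medium, 10% FBS. Compound dosing: one dose, 10 µM in 0.5% DMSO. Incubation: 6 h compound exposure at 37 °C after overnight seeding. Technique: Steady-Glo luciferase luminescence. Benchmarks: tunicamycin and DMSO controls.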
MC4R barr agon = MC4R agonists recruiting beta-arrestin, primary screen, cell-based, luminescence, agonist arm of biased-ligand search. Melanocortin receptor 4 (Homo sapiens), P32245. U2OS MC4R beta-arrestin complementation; percent of melanotan II response, DMSO zero. activation, % at 8.9 µM. 360,000 compounds, 0.98% hits. AID 540308, 2011;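 active = activation above a per-plate cutoff, the mean activation of sample wells on that plate plus 3 SD, cut at about 8% in these data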
CHOP UPR conf = activators of apoptotic CHOP UPR arm, confirmation, cell-based, CHO-CHOP luciferase reporter, single concentration; 1,000 compounds, 64% hits; shares compounds with CHOP UPR activ; activation, % at 10 µM; AID 463112, 2010; CHO-CHOP cells, CHOP-luciferase reporter luminescence; percent of tunicamycin response, DMSO as zero; in the data active = activation above about 33%
UPR XBP1 confirm = IRE1-XBP1 UPR arm activators, confirmation, cell-based, CHO-XBP1 luciferase reporter, luminescence, single concentration. activation, % at 20 µM. 1,000 compounds, 63% hits. shares compounds with XBP1 UPR activ;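 active = reporter signal at least 30% of the positive control's activation in two or more of four replicate wells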
cAMP nonselect = nonselective cAMP signaling inhibitors, parental cells, counter-screen for MC4R biased antagonist project, cell-based, TR-FRET, U2OS, forskolin, triplicate. 1,600 compounds, 26% hits. LANCE TR-FRET. inhibition, % at 6.5 µM. shares compounds with MC4R antag cAMP;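 active = mean inhibition over triplicates above the low-control well mean plus 3 SD, set per campaign, cut at about 13% in these data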;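 note: signal is single emission at 671 nm which falls as cellular cAMP rises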
MC4R antag conf = MC4R cAMP antagonists, retest, confirmation, cell-based, TR-FRET; shares compounds with MC4R antag cAMP; MC4R-expressing cells, MTII-stimulated cAMP; inhibition, % at 6.5 µM; 1,600 compounds, 27% hits; AID 602195, 2012; in the data active = inhibition above about 29%
MC4R barr conf = MC4R beta-arrestin agonists, retest, confirmation, cell-based, luminescence, U2OS | shares compounds with MC4R barr agon | U2OS MC4R beta-arrestin recruitment; scaled DMSO 0%, Melanotan II 100% | activation, % at 8.9 µM | 2,400 compounds, 31% hits | AID 602192, 2012;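 active = mean activation across replicates above the hit cutoff set in the earlier primary screen, cut at about 8% in these data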
MOR-DOR barr ag = agonists of MOR-DOR heterodimerization, counter-screen for MC4R biased agonist project, cell-based, luminescence; shares compounds with MC4R barr agon; U2OS PathHunter beta-arrestin, beta-gal luminescence; percent of deltorphin B response, DMSO zero; activation, % at 9.2 µM; 2,400 compounds, 5.8% hits;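 active = mean activation across replicates exceeds the hit threshold derived in the earlier primary screen, cut at about 18% in these data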
Of the large screens only hits and unclear results are named; the others gave an inactive call (follow-up assays come after a bar, where shown). Only some compounds are listed: those with a hit (about 2% of all), similar ones and a draw of the others.

Cc1cc(C)c2c(c1)/C(=c1/sc3n(c1=O)CN(c1ccccc1)CN=3)C(=O)N2	XBP1 UPR activ 189.7, CHOP UPR activ 102.0 | CHOP UPR conf 83.0 | UPR XBP1 confirm 168.5
COc1cc2nc(=S)n3[nH]c(COc4ccccc4C)nc3c2cc1OC	none
Cc1csc(NC(=O)C2(C)CCN2C(=O)C(C)C)c1C#N (centres undefined)	none (no result: XBP1 UPR activ, Bfl-1 A1 inh, CHOP UPR activ)
COc1ccc(-c2noc(CNC(=O)c3ccc4c(c3)OCO4)n2)cc1	none
Cn1nc(C(=O)NCC(=O)Nc2ccc(F)c(F)c2)ccc1=O	none (no result: XBP1 UPR activ, Bfl-1 A1 inh, CHOP UPR activ)
CCOC(=O)c1nnc(-c2ccc(C)cc2)nc1Oc1ccc(Cl)cc1Cl	XBP1 UPR activ 94 | UPR XBP1 confirm 124
CCOC(=O)c1sc(N(Cc2ccccc2)C(=O)CCl)nc1C	CHOP UPR activ 49.0, MC4R barr agon 15.7 | CHOP UPR conf 218.8 | MC4R barr conf inactive | MOR-DOR barr ag 38.2
Cc1noc(C)c1COc1ccccc1C(=O)N1CCN(S(=O)(=O)c2ccc(C(C)C)cc2)CC1	none (no result: XBP1 UPR activ, Bfl-1 A1 inh, CHOP UPR activ)
O=[N+]([O-])c1cc(S(=O)(=O)C(F)(F)F)ccc1Sc1nc2ccccc2[nH]1	MC4R antag cAMP 29.7, CHOP UPR activ 42.9 | CHOP UPR conf inactive | cAMP nonselect inactive | MC4R antag conf 39.8
CCOC(=O)c1c(CSC(=N)N)n(-c2ccc(C)cc2)c2cc(Br)c(OC(C)=O)cc12	CHOP UPR activ 56.1, MC4R barr agon 29.2 | CHOP UPR conf 73.3 | MC4R barr conf 14.1 | MOR-DOR barr ag 51.0
COc1ccccc1N=c1oc2c(OC)cccc2cc1C(=O)NCc1ccco1	XBP1 UPR activ 69, CHOP UPR activ 76, MC4R barr agon 24 | CHOP UPR conf 67 | UPR XBP1 confirm inactive | MC4R barr conf inactive | MOR-DOR barr ag 25
COc1cc(C(=O)N2CCCC(c3cc(C(=O)NCc4ccc(F)cc4)no3)C2)cc(OC)c1C (centres undefined)	none (no result: XBP1 UPR activ, Bfl-1 A1 inh, CHOP UPR activ)
CCOC(=O)c1cnc(-n2nc(C)cc2C)nc1Nc1ccc(OC)cc1	none
O=C1S/C(=C\C=C\c2ccco2)C(=O)N1c1ccc(O)cc1	XBP1 UPR activ 36.8, CHOP UPR activ 168.1 | CHOP UPR conf inactive | UPR XBP1 confirm inactive
CCCCC(=O)Nc1sc2c(c1C(=O)OCC)CCC(C=O)=C2Cl	XBP1 UPR activ 33.0, CHOP UPR activ 62.8, MC4R barr agon 10.5 | CHOP UPR conf 33.3 | MC4R barr conf inactive | MOR-DOR barr ag inactive
CCN(CC(=O)Nc1sc2c(c1C#N)CCC(C)C2)Cc1nc2ccccc2c(=O)[nH]1 (centres undefined)	none
COc1cc(NC(=O)c2ccc(C)cc2C)ccc1NC(=O)c1cc2ccccc2o1	XBP1 UPR activ 148.0, Bfl-1 A1 inh 15.3, CHOP UPR activ 56.2, MC4R barr agon 12.0 | CHOP UPR conf inactive | UPR XBP1 confirm 71.8 | MC4R barr conf 15.8 | MOR-DOR barr ag inactive
Cc1cc(C(=O)c2ccc(Cl)cc2)c(NC(=O)CCl)s1	MC4R antag cAMP 40.6, CHOP UPR activ 50.0 | CHOP UPR conf 46.5 | cAMP nonselect 23.6 | MC4R antag conf 64.9
CCCCC(CC)CN=C(N)NC(N)=NCCCCCCN=C(N)NC(N)=NCC(CC)CCCC (centres undefined)	MC4R antag cAMP 68.9, CHOP UPR activ 54.4 | CHOP UPR conf 38.0 | cAMP nonselect 54.9 | MC4R antag conf 89.7
CCN1C(=O)[C@H]2[C@@H](c3ccc(C)cc3)N[C@]3(CCCN(Cc4ccc(Cl)cc4)C3=O)[C@H]2C1=O	none (no result: XBP1 UPR activ, Bfl-1 A1 inh, CHOP UPR activ)
Cn1c(Cl)cnc1C1CC(=O)c2cc(Cl)ccc2O1 (centres undefined)	XBP1 UPR activ 77 | UPR XBP1 confirm 130
Cc1ccc(C)c(N(CC(=O)NC2CCCC2)C(=O)c2cc3cc4cccc(C)c4nc3s2)c1	none
O=C(Nc1ccc(Oc2ccccc2)cc1)c1csc([C@H]2C[C@H](O)[C@@H](CO)O2)n1	none (no result: XBP1 UPR activ, Bfl-1 A1 inh, CHOP UPR activ)
COc1ccc(C=NNc2ccc([N+](=O)[O-])cn2)cc1	none (no result: XBP1 UPR activ, Bfl-1 A1 inh, CHOP UPR activ)
O=S(=O)(NCc1ccccc1)c1ccc(Cl)cc1	none
O=C(O)c1cccc(-c2csc(C(O)c3cccc(Cl)c3)n2)c1 (centres undefined)	none (no result: XBP1 UPR activ, Bfl-1 A1 inh, CHOP UPR activ)
CCOc1ccc(/C=C/[N+](=O)[O-])c2ccccc12	MC4R antag cAMP 41.4, CHOP UPR activ 221.1 | CHOP UPR conf inactive | cAMP nonselect inactive | MC4R antag conf inactive
O=[N+]([O-])c1cc(/C=N/NC(=S)Nc2ccccc2Cl)ccc1Cl	none
Cc1nn(Cc2c(Cl)cccc2Cl)c(C)c1NC(=O)c1sc2ccccc2c1Cl	XBP1 UPR activ 64.6, CHOP UPR activ 49.5, MC4R barr agon 45.3 | CHOP UPR conf 39.9 | UPR XBP1 confirm 67.0 | MC4R barr conf inactive | MOR-DOR barr ag inactive
